Published values pooled from the literature.
Each line is one published result; the experiments were not run side by side.
CDK3: Cyclin-dependent kinase 3 (CDK3, Homo sapiens, UniProt Q00526)
CDK3 with cyclin E: Cyclin-dependent kinase 3, with cyclin E (CDK3, Homo sapiens, UniProt Q00526)

Structure (SMILES)	target	assay	setting	endpoint	result
N#Cc1ccc(NC(=O)Nc2ccccc2)cc1	CDK3	cell-free assay, competition with immobilised ligand	25 µM	remaining binding	98%
C[C@]1(O)CCCN(c2nc(Nc3ccc(S(=O)(=O)N[C@H]4CC[C@H](CN5CCN(c6ccc(C7CCC(=O)NC7=O)cc6F)CC5)CC4)cc3F)ncc2C(F)(F)F)C1 (some centres unmarked)	CDK3	binding, competition with immobilised ligand	1 µM	remaining binding	74%
CN1CCN(C(=O)c2ccc(NC(=O)Nc3ccc(N(C)c4ccnc(Nc5ccc(CS(C)(=O)=O)cc5)n4)cc3)cc2)CC1	CDK3	binding, competition with immobilised ligand	1 µM	remaining binding	100%
C=CC(=O)N1CCC([C@@H]2CCNc3c(C(N)=O)c(-c4ccc(Oc5ccccc5)cc4)nn32)CC1	CDK3	enzyme activity, inhibitor	1 µM	inhibition	8%
C[C@]1(O)CCCN(c2nc(Nc3ccc(S(=O)(=O)N[C@H]4CC[C@H](CN5CCN(c6ccc(C7CCC(=O)NC7=O)cc6F)CC5)CC4)cc3Cl)ncc2C(F)(F)F)C1 (some centres unmarked)	CDK3	binding, competition with immobilised ligand	1 µM	remaining binding	69%
COc1ccc2oc(-c3ccc4nc(N)oc4c3)c/c(=N\c3ccccc3NC(=O)CCN)c2c1	CDK3 with cyclin E	binding	1 µM	remaining binding	108%
CC(C)S(=O)(=O)c1ccc2nccc(Nc3ccc4sc(C5CCCC5)nc4c3)c2c1	CDK3 with cyclin E	enzyme activity, inhibitor	1 µM	activity vs control	96.5%
Cc1ccc(NC(=O)c2ccnc(C(F)(F)F)c2)cc1-c1cc(OCCO)nc(N2CCOCC2)c1	CDK3	binding, competition with immobilised ligand	1 µM	remaining binding	89%
C1=C/COCc2cc(ccc2OCCN2CCCC2)Nc2nccc(n2)-c2cccc(c2)COC/1	CDK3	cell-free assay	0.1 µM	remaining signal	100%
CC#CC(=O)N1CCC[C@H]1c1nc(-c2ccc(C(=O)Nc3ccccn3)cc2)c2c(N)nccn12	CDK3	enzyme activity, inhibitor	1 µM	inhibition	8%
CCCCC(=O)Nc1ccc(-c2ccc3ncn(CCC)c(=O)c3c2)cn1	CDK3	binding, competition with immobilised ligand	0.5 µM	remaining binding	93%
